{"data": "Experimental data from different studies", "organism": "Staphylococcus aureus", "effect on": "microbial growth", "note": "Lines come from different studies, so protocols differ."}
{"SMILES": "CC(O)CSc1nnc(-c2cc3c(ccc4ccccc43)o2)n1-c1ccccc1 (centres unmarked)", "MIC": "10000 mg/L"}
{"SMILES": "CC(C)=CCCC(C)=CC1c2c(C)nn(-c3ccccc3)c2NN1C(=O)c1ccncc1 (centres unmarked)", "system": "MTCC96", "setting": "24 h", "MIC": "> 100 mg/L"}
{"SMILES": "CO[C@@H]1[C@@H](OC(N)=O)[C@@H](O)[C@H](Oc2ccc3c(O)c(NC(=O)c4ccc(O)c(CC=C(C)C)c4)c(=O)oc3c2C)OC1(C)C", "test": "broth dilution", "system": "ATCC29213", "MIC": "0.25 mg/L"}
{"SMILES": "O=C(O)c1cn(C2CC2)c2cc(N3CCNCC3)c(F)cc2c1=O", "system": "MTCC96", "setting": "24 h", "MIC": "0.12 mg/L"}
{"SMILES": "Cc1ccccc1NC(=O)C=Cc1ccc(O)c(O)c1", "test": "broth dilution", "system": "FDA209", "MIC": "8 mg/L"}
{"SMILES": "CN[C@H](CC(C)C)C(=O)N[C@H]1C(=O)N[C@@H](CC(N)=O)C(=O)N[C@H]2C(=O)N[C@H]3C(=O)N[C@H](C(=O)N[C@H](C(=O)O)c4cc(O)cc(O)c4-c4cc3ccc4O)[C@H](O)c3ccc(c(Cl)c3)Oc3cc2cc(c3O[C@@H]2O[C@H](CO)[C@@H](O)[C@H](O)[C@H]2O[C@H]2C[C@](C)(N)[C@H](O)[C@H](C)O2)Oc2ccc(cc2Cl)[C@H]1O", "system": "BAA44 MRSA", "MIC": "1 µM"}
{"SMILES": "CN[C@@H]1[C@@H](O[C@H]2O[C@H](CO)[C@@H](N)[C@H](O)[C@H]2O)OC2C[C@@H](N)[C@@H](O[C@H]3[C@H](O)[C@@H](O)[C@H](N)C[C@@H]3N)OC2[C@@H]1O (some centres unmarked)", "setting": "24 h", "MIC": "1.25 to 2.5 µM"}
{"SMILES": "Cc1nn(-c2ccccc2)c2c1C(c1ccc(O)cc1)N(C(=O)c1ccncc1)N2 (centres unmarked)", "system": "MTCC96", "setting": "24 h", "MIC": "> 100 mg/L"}
{"SMILES": "O=C(C=Cc1ccc(O)c(O)c1)OCc1ccccc1", "test": "broth dilution", "system": "FDA209", "MIC": "8 mg/L"}
{"SMILES": "Cc1[nH]c(C(=O)Nc2ccc(C(=O)NCC(=O)O)cc2N2CC[C@@H](N)C2)c(Cl)c1Cl.Cl", "test": "broth dilution", "system": "ATCC29213", "MIC": "> 32 mg/L"}
{"SMILES": "O=C(C=Cc1ccc(O)c(O)c1)Oc1cccc2cccnc12", "test": "broth dilution", "system": "FDA209", "MIC": "8 mg/L"}
{"SMILES": "Cl.N[C@H]1CCN(c2cc(C(=O)NCC(=O)O)ccc2NC(=O)c2cc(Br)c(Br)[nH]2)C1", "test": "broth dilution", "system": "ATCC29213", "MIC": "> 32 mg/L"}
{"SMILES": "C[C@@H]1O[C@@H](OC[C@H]2O[C@@H](Oc3cc(O)c4c(c3)O[C@H](c3ccc(O)cc3)CC4=O)[C@H](O)[C@@H](O)[C@@H]2O)[C@H](O)[C@H](O)[C@H]1O", "test": "broth dilution", "setting": "16 h", "MIC": "> 250 mg/L"}
{"SMILES": "CC(C)NCC(COc1cccc2ccccc12)OC(=O)C=Cc1ccc(O)c(O)c1 (centres unmarked)", "test": "broth dilution", "system": "FDA209", "MIC": "32 mg/L"}
{"SMILES": "CC(C)(C)OC(=O)N1CCN(c2cc(C(=O)NCC(=O)O)ccc2NC(=O)c2cc(Br)c(Br)[nH]2)CC1", "test": "broth dilution", "system": "ATCC29213", "MIC": "> 32 mg/L"}
{"SMILES": "CC1(C)S[C@@H]2[C@H](NC(=O)[C@H](N)c3ccccc3)C(=O)N2[C@H]1C(=O)O", "test": "broth dilution", "system": "FDA209", "MIC": "4 mg/L"}
{"SMILES": "Cc1ccc(-c2nnc(SCC(C)O)n2-c2ccccc2)cc1 (centres unmarked)", "MIC": "3500 mg/L"}
{"SMILES": "Cc1[nH]c(C(=O)Nc2ccc(C(=O)NCC(=O)O)cc2N2CC[C@@H](NC(=O)OC(C)(C)C)C2)c(Cl)c1Cl", "test": "broth dilution", "system": "ATCC29213", "MIC": "> 32 mg/L"}
{"SMILES": "COc1ccc(C2c3c(C)nn(-c4ccccc4)c3NN2C(=O)c2ccncc2)cc1 (centres unmarked)", "system": "MTCC96", "setting": "24 h", "MIC": "64 mg/L"}
{"SMILES": "CC(O)CSc1nnc(Cn2cnc3c2c(=O)n(C)c(=O)n3C)n1-c1ccccc1 (centres unmarked)", "MIC": "9000 mg/L"}
{"SMILES": "Cc1[nH]c(C(=O)Nc2ccc(C(=O)NCC(=O)O)cc2N2CCN(C(=O)OC(C)(C)C)CC2)c(Cl)c1Cl", "test": "broth dilution", "system": "ATCC29213", "MIC": "> 32 mg/L"}
{"SMILES": "Cc1nn(-c2ccccc2)c2c1C(c1ccc(N(C)C)cc1)N(C(=O)c1ccncc1)N2 (centres unmarked)", "system": "MTCC96", "setting": "24 h", "MIC": "8 mg/L"}
{"SMILES": "O=C(O)[C@H]1O[C@@H](Oc2c(-c3ccc(O)c(O)c3)oc3cc(O)cc(O)c3c2=O)[C@H](O)[C@@H](O)[C@@H]1O", "test": "broth dilution", "setting": "16 h", "MIC": "> 250 mg/L"}
{"SMILES": "C=C/C=C(\\C)CC[C@H]1C[C@H](O)CC(=O)O1", "test": "broth dilution", "system": "ATCC6538P", "MIC": "256 mg/L"}
{"SMILES": "C[C@@H]1O[C@@H](OC[C@H]2O[C@@H](Oc3c(-c4ccc(OCCO)c(OCCO)c4)oc4cc(OCCO)cc(O)c4c3=O)[C@H](O)[C@@H](O)[C@@H]2O)[C@H](O)[C@H](O)[C@H]1O", "test": "broth dilution", "setting": "16 h", "MIC": "> 1020 mg/L"}
{"SMILES": "CC(C)(C)OC(=O)N[C@@H]1CCN(c2cc(C(=O)NCC(=O)O)ccc2NC(=O)c2cc(Br)c(Br)[nH]2)C1", "test": "broth dilution", "system": "ATCC29213", "MIC": "> 32 mg/L"}
